The list is not random: actives were taken first. Their share in the collection is about 2.9%.
ERAP1 inh – inhibitors of human ERAP1 aminopeptidase; Q9NZ08; recombinant ERAP1, Leu-AMC fluorescence, 60 min; AID 652197; inhibition, % at 10.7 µM; actives 0.15% (n = 340,000);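 active = mean replicate inhibition of at least 30%, or all replicates individually reaching that 30% level; inactive = mean below 30% and not every replicate reaching it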
S100A4 inh HTS – inhibitors of human S100A4 binding to myosin IIA peptide. actives 0.14% (n = 360,000). AID 652163. S100A4/TAMRA-MyoIIA peptide fluorescence polarization. inhibition, % at 10.7 µM;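 active = mean inhibition of at least 70% across replicates, with every replicate also reaching that level; inconclusive = mean inhibition reaches 70% but some replicates fall short; inactive = mean inhibition below 70%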
Target sequence (P26447 whole entry, looked up): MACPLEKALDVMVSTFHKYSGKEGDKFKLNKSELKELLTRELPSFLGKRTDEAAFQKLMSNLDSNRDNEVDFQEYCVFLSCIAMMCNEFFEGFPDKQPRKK
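incubation = readout 5 min after mixing, signal stable up to 60 min | system = S100A4 monomer protein | buffer or medium = HEPES pH 7.2 with CaCl2, KCl, NaCl, DTT, Triton | benchmarks = neutral control DMSO, positive control TFP | also added = fluorescent myosin IIA peptide, 5 nM | compound dosing = one concentration per compound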
SIRT5 block – sirtuin-5 (human) deacylase inhibition; Purified SirT5, succinyl-peptide AMC, trypsin-coupled fluorescence; inhibition, % at 15 µM; actives 1.1% (n = 330,000); AID 652115; in the data active = inhibition above about 15%; inconclusive = no clear call, values can overlap the other calls
Target sequence (Q9NXA8 whole entry, looked up): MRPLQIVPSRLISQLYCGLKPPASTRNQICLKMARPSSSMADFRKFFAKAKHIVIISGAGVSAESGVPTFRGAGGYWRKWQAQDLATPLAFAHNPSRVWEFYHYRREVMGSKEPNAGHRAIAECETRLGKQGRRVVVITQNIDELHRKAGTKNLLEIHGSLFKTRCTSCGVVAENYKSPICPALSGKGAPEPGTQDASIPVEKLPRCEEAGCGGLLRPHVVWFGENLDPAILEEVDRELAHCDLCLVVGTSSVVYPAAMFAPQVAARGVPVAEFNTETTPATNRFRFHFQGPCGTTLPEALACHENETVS
CAL PDZ FP-1 – CAL PDZ (human) peptide binding inhibition | purified CAL PDZ, TMR-peptide fluorescence polarization, 1 h | inhibition, % at 24.9 µM | AID 602252 | actives 0.92% (n = 300,000) | Q9HD26;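 active = mean inhibition of at least 30% with at least half of replicates also reaching 30%; inconclusive = no clear call, values can overlap the other calls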
DENV2 CPE rescue – protects cells from dengue virus 2 cytopathic effect. DENV2-infected cells, cytopathic effect rescue, plate reader. CPE inhibition, % at 9.99 µM. actives 1.7% (n = 350,000). AID 651640; in the data active = CPE inhibition above about 20%, passing the limit was not always enough; inconclusive = no clear call, values can overlap the other calls; tested in BHK-21 cells
CAL PDZ FP-2 – inhibitors of human CAL PDZ peptide binding; Q9HD26; purified CAL PDZ, TMR-peptide fluorescence polarization, 1 h; inhibition, % at 20 µM; actives 0.02% (n = 330,000);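 active = highest replicate inhibition of at least 40%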
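material = purified tagged CAL PDZ domain construct (CerCALP) | buffer or medium = sodium phosphate/NaCl buffer pH 7.4 with TCEP, IgG, Thesit | reagent = TMR-labelled reporter peptide T*-PRC34 bound in PDZ groove | incubation = 1 h room-temperature incubation prior to read | measured by = fluorescence polarization (mP) | evaluation = percent inhibition from loss of millipolarization | control set = unlabelled peptide and DMSO controls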
A number is an active result.

For COC(=O)[C@@H]1[C@@H](CO)[C@@H]2Cn3c(cccc3=O)[C@H]1N2C(=O)C1CCCC1 the results were ERAP1 inh inactive, S100A4 inh HTS inactive, SIRT5 block inactive and DENV2 CPE rescue inactive.
`COC(=O)[C@H]1[C@H](CO)[C@H]2Cn3c(ccc(-c4ccccc4F)c3=O)[C@@H]1N2Cc1ccncc1` gave ERAP1 inh inactive, S100A4 inh HTS inactive, SIRT5 block inactive and DENV2 CPE rescue inactive.
Screening O=C(O)C[C@@H]1CC[C@H]2NC[C@H](O)COC[C@@H]2O1 returned ERAP1 inh inactive, S100A4 inh HTS inactive, SIRT5 block inactive and DENV2 CPE rescue inconclusive.
Screening CC[C@H]1CN2CCC1C[C@@H]2[C@H](O)c1ccnc2ccc(OC)cc12 (some centres not stated) returned ERAP1 inh inactive, S100A4 inh HTS inactive, SIRT5 block inactive, CAL PDZ FP-1 inactive, DENV2 CPE rescue inactive and CAL PDZ FP-2 inactive.
Screening COc1ccc(C#Cc2ccc([C@@H]3[C@@H](CO)N4CCCCN(C(=O)Cc5cccnc5)C[C@H]34)cc2)cc1 returned ERAP1 inh inactive, S100A4 inh HTS inactive, SIRT5 block inactive and DENV2 CPE rescue inactive.
For O=C(Cc1ccccn1)N1CCCCN2[C@H](CO)[C@@H](c3ccc(C#Cc4ccccc4)cc3)[C@@H]2C1 the results were ERAP1 inh inactive, S100A4 inh HTS inactive, SIRT5 block inactive and DENV2 CPE rescue inactive.
Screening C/C=C/c1ccc([C@H]2[C@@H](CO)N3CCCCN(C(=O)Cc4ccncc4)C[C@@H]23)cc1 returned ERAP1 inh inactive, S100A4 inh HTS inactive, SIRT5 block inactive and DENV2 CPE rescue 140.0.
Screening COc1cccc(-c2ccc([C@@H]3[C@@H](CO)N4CCCCN(C(=O)Cc5ccncc5)C[C@H]34)cc2)c1 returned ERAP1 inh inactive, S100A4 inh HTS inactive, SIRT5 block inactive and DENV2 CPE rescue inactive.
Screening N#Cc1cccc(-c2ccc([C@@H]3[C@@H](CO)N4CCCCN(C(=O)Cc5ccccc5)C[C@@H]34)cc2)c1 returned ERAP1 inh inactive, S100A4 inh HTS inactive, SIRT5 block inactive and DENV2 CPE rescue 37.7.
For C=CC1CN2CCC1CC2C(OC(C)=O)c1ccnc2ccc(OC)cc12 (configuration not stated) the results were S100A4 inh HTS inactive, SIRT5 block inactive, CAL PDZ FP-1 57.8, DENV2 CPE rescue inactive and CAL PDZ FP-2 inactive.
`O=C(Cc1ccccc1)N1C[C@H]2[C@@H](c3ccccc31)[C@H](CO)N2Cc1ccccc1` gave ERAP1 inh inactive, S100A4 inh HTS inactive, SIRT5 block inactive and DENV2 CPE rescue inconclusive.
`COc1ccc(Nc2ncc(C(=O)N3CCC4(CC3)OCCO4)c3ccccc23)cc1` gave CAL PDZ FP-1 79.6 and CAL PDZ FP-2 inactive.
`O=C(Cc1cccnc1)N1CCCCN2[C@H](CO)[C@H](c3ccc(/C=C/c4ccccc4)cc3)[C@H]2C1` gave ERAP1 inh inactive, S100A4 inh HTS inactive, SIRT5 block inactive and DENV2 CPE rescue 25.4.
`O=C(Cc1ccccc1)N1CCCCN2[C@H](CO)[C@@H](c3ccc(C#Cc4ccccc4)cc3)[C@H]2C1` gave ERAP1 inh inactive, S100A4 inh HTS inactive, SIRT5 block inactive and DENV2 CPE rescue inactive.
Screening CN1CCN(c2ccc(S(=O)(=O)C(F)(F)F)cc2[N+](=O)[O-])CC1 returned ERAP1 inh inactive, S100A4 inh HTS inactive, SIRT5 block 20.5, CAL PDZ FP-1 inactive, DENV2 CPE rescue inactive and CAL PDZ FP-2 inactive.
`COC(=O)[C@H]1[C@H](CO)[C@H]2Cn3c(ccc(-c4ccccc4F)c3=O)[C@@H]1N2` gave ERAP1 inh inactive, S100A4 inh HTS inactive, SIRT5 block inactive and DENV2 CPE rescue inactive.
`COc1cccc(-c2ccc([C@H]3[C@@H](CO)N4CCCCN(C(=O)Cc5ccncc5)C[C@@H]34)cc2)c1` gave ERAP1 inh inactive, S100A4 inh HTS inactive, SIRT5 block inactive and DENV2 CPE rescue 27.2.
`O=C(Cc1ccccc1)N1CCCCN2[C@H](CO)[C@@H](c3ccc(C#Cc4ccccc4)cc3)[C@@H]2C1` gave ERAP1 inh inactive, S100A4 inh HTS inactive, SIRT5 block inactive and DENV2 CPE rescue inactive.

Assay outcomes from PubChem.
